Assay results published in ChEMBL document CHEMBL1142242, “Indanylacetic acid derivatives carrying 4-thiazolyl-phenoxy tail groups, a new class of potent PPAR alpha/gamma/delta pan agonists: synthesis, structure-activity relationship, and in vivo efficacy” (J Med Chem, 2007).
In brackets after ≈: the same amount, converted by molar mass. Activity calls are given as the source filed them. The rule behind the calls is not given here.

Assays:
[1] = test system: Syrian golden hamster; assay: Reduction of LDL level in fat fed hyperlipidemic Golden Syrian hamster at 100 mg/kg, po after 14 days; assay type: functional, organism-based; design: dose 100 mg/kg; conditions: Mesocricetus auratus
In short: (§1)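 Male Syrian Golden hamsters (≤7 weeks, 120-150 g) on high fat diet plus 10% fructose drinking water; bled day 10, then dosed orally once daily by weight for 14 days; necropsy day 24; EDTA plasma lipoproteins resolved by FPLC; mean ± SEM, 10 hamsters.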

[2] = test system: Syrian golden hamster; assay: Reduction of VLDL level in fat fed hyperlipidemic Golden Syrian hamster at 100 mg/kg, po after 14 days; assay type: functional, organism-based; design: dose 100 mg/kg; conditions: Mesocricetus auratus; in short: as §1
[3] = test system: Syrian golden hamster; assay: Increase of HDL/LDL ratio in fat fed hyperlipidemic Golden Syrian hamster at 100 mg/kg, po after 14 days; assay type: functional, organism-based; design: dose 100 mg/kg; conditions: Mesocricetus auratus; in short: as §1
[4] = test system: Mus musculus; assay: Reduction of blood glucose level in orally dosed db/db mouse at 1 mg/kg after 8 days; assay type: functional, organism-based; design: dose 1 mg/kg
In short: (§2)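 Female db/db mice, on chow 3-4 weeks to confirm hyperglycemia, grouped by equal baseline blood glucose; oral dosing once daily in 0.5% methylcellulose in water; blood glucose by analyzer ~24 h after last dose; percent change vs vehicle = ((Tf/Ti)/(Vf/Vi) − 1) × 100.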

[5] = test system: Mus musculus; assay: Reduction of blood glucose level in orally dosed db/db mouse at 10 mg/kg after 8 days; assay type: functional, organism-based; design: dose 10 mg/kg; in short: as §2
[6] = test system: Mus musculus; assay: Reduction of blood glucose level in orally dosed db/db mouse at 3 mg/kg after 8 days; assay type: functional, organism-based; design: dose 3 mg/kg; in short: as §2
[7] = test system: Rattus norvegicus; assay: Reduction of FFA level in ZDF rat at 10 mg/kg, po after 21 days; assay type: functional, organism-based; design: dose 10 mg/kg
In short: (§3)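 Male ZDF rats, on chow 4-8 weeks to confirm hyperglycemia, grouped by equal baseline blood glucose; oral dosing once daily for 21 days in 0.5% methylcellulose in water; bled ~24 h after last dose; plasma FFA measured.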

[8] = test system: Mus musculus; assay: Increase of plasma HDLc level in female human apoA1 transgenic mouse at 10 mg/kg; assay type: functional, organism-based; design: dose 10 mg/kg
In short: (§4)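 hApoA1 transgenic mice, 6 weeks old at purchase, grouped by equal baseline plasma triglyceride; oral dosing once daily for 7 days in 0.5% methylcellulose in water; bled ~24 h after last dose; plasma triglyceride and HDLc by autoanalyzer; mean ± SEM, 6-8 mice.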

[9] = test system: Mus musculus; assay: Reduction of plasma triglyceride level in male human apoA1 transgenic mouse at 10 mg/kg; assay type: functional, organism-based; design: dose 10 mg/kg; in short: as §4
[10] = test system: Mus musculus; assay: Increase of plasma HDLc level in male human apoA1 transgenic mouse at 10 mg/kg; assay type: functional, organism-based; design: dose 10 mg/kg; in short: as §4
[11] = test system: Rattus norvegicus; assay: Reduction of FFA level in ZDF rat at 1 mg/kg, po after 21 days; assay type: functional, organism-based; design: dose 1 mg/kg; in short: as §3
[12] = test system: Rattus norvegicus; assay: Reduction of FFA level in ZDF rat at 3 mg/kg, po after 21 days; assay type: functional, organism-based; design: dose 3 mg/kg; in short: as §3
[13] = test system: Syrian golden hamster; assay: Reduction of VLDL level in fat fed hyperlipidemic Golden Syrian hamster at 10 mg/kg, po after 14 days; assay type: functional, organism-based; design: dose 10 mg/kg; conditions: Mesocricetus auratus; in short: as §1
[14] = test system: PPAR alpha (Mesocricetus auratus); assay: Agonist activity at Syrian Golden hamster PPAR alpha
[15] = biological target: T1, Peroxisome proliferator-activated receptor alpha (Homo sapiens) (UniProt Q07869); assay: (§5) Agonist activity at human PPAR alpha expressed in CV1 cells by GAL4 transactivation assay; assay type: functional, cell-based; conditions: CV-1
T1 sequence (whole entry): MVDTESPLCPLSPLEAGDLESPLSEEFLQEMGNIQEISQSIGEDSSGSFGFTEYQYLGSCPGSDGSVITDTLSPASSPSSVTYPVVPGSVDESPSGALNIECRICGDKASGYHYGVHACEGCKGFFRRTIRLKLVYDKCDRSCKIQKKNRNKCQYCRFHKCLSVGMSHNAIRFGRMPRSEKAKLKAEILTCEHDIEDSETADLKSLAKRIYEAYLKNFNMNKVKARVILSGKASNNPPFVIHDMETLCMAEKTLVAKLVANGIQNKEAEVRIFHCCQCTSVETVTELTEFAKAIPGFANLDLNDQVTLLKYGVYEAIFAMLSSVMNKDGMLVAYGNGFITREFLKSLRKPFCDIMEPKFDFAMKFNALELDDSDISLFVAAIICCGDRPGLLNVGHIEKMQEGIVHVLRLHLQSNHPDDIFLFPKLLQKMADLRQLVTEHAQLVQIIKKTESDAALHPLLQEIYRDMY
In short: (§6)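 CV-1 cells plated, grown overnight at 37 °C in 5% CO₂, then transfected with GAL4-fused human PPARα ligand binding domain, pFR-LUC and pRL-SV40 reporter DNAs by lipofection. After a further overnight incubation, cells were exposed to compound or vehicle overnight. Activity was read as dual-luciferase reporter signal.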

[16] = biological target: Estrogen receptor (Mus musculus, UniProt O08537+P19785); assay: Displacement of [3H]O-estradiol from ER in Swiss mouse uteri; assay type: protein assay
[17] = biological target: T2, Peroxisome proliferator-activated receptor alpha (Mus musculus) (UniProt P23204); assay: (§7) Agonist activity at mouse PPAR alpha; assay type: functional
T2 sequence (whole entry): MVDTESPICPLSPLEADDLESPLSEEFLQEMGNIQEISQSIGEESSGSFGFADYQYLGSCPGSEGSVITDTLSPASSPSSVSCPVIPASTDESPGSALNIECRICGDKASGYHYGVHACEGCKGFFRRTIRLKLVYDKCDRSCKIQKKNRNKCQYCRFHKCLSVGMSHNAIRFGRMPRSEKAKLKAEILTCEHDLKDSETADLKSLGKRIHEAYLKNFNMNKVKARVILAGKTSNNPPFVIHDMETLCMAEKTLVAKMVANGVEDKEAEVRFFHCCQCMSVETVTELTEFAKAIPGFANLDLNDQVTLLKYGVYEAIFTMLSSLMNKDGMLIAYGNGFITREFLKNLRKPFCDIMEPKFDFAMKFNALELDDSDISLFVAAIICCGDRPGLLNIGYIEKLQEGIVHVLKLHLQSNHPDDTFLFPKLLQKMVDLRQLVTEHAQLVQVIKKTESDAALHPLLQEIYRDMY

[18] = test system: Syrian golden hamster; assay: Reduction of LDL level in fat fed hyperlipidemic Golden Syrian hamster at 10 mg/kg, po after 14 days; assay type: functional, organism-based; design: dose 10 mg/kg; conditions: Mesocricetus auratus; in short: as §1
[19] = test system: Syrian golden hamster; assay: Increase of HDL/LDL ratio in fat fed hyperlipidemic Golden Syrian hamster at 10 mg/kg, po after 14 days; assay type: functional, organism-based; design: dose 10 mg/kg; conditions: Mesocricetus auratus; in short: as §1
[20] = biological target: Androgen receptor (Homo sapiens, UniProt P10275); assay: Displacement of [3H]dihydrotestosterone from human recombinant androgen receptor expressed in SF9 baculovirus cells
[21] = biological target: Cytochrome P450 2C9 (Homo sapiens, UniProt P11712); assay: Inhibition of CYP2C9; assay type: ADME
[22] = biological target: Glucocorticoid receptor (Homo sapiens, UniProt P04150); assay: Displacement of [H]dexamethaxone from glucocorticoid receptor in HUH cells; assay type: cell-based
[23] = biological target: Cytochrome P450 3A4 (Homo sapiens, UniProt P08684); assay: Inhibition of CYP3A4; assay type: ADME
In short: (§8)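 Enzyme assays per CYP isoform (1A2, 2C8, 2D6, 3A4), with turnover of an appropriate fluorescent substrate as read-out; IC₅₀ reported.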

[24] = Cmax in mouse at 10 mg/kg, po; assay type: ADME, organism-based; design: dose 10 mg/kg, route oral; conditions: in vivo
In short: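 Mice dosed orally in 0.5% methylcellulose vehicle; plasma Cmax reported.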

[25] = biological target: Cytochrome P450 1A2 (Homo sapiens, UniProt P05177); assay: Inhibition of CYP1A2; assay type: ADME; in short: as §8
[26] = biological target: T3, Peroxisome proliferator-activated receptor alpha (Homo sapiens, UniProt Q07869); assay: Agonist activity at human PPAR alpha by FRET assay; assay type: functional
T3 sequence (Q07869 whole entry): T1 sequence (whole entry)
In short: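 Human PPARα ligand binding domain (GST-tagged) association with biotin-labeled co-activator CBP; Eu-labeled anti-GST antibody and streptavidin-APC; incubated 2 h at rt in buffer with or without compound; fluorescence read at 615 or 655 nm emission, 340 nm excitation.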

[27] = biological target: T4, Peroxisome proliferator-activated receptor delta (Homo sapiens, UniProt Q03181); assay: Agonist activity at human PPAR delta expressed in CV1 cells by GAL4 transactivation assay
T4 sequence (Q03181 whole entry): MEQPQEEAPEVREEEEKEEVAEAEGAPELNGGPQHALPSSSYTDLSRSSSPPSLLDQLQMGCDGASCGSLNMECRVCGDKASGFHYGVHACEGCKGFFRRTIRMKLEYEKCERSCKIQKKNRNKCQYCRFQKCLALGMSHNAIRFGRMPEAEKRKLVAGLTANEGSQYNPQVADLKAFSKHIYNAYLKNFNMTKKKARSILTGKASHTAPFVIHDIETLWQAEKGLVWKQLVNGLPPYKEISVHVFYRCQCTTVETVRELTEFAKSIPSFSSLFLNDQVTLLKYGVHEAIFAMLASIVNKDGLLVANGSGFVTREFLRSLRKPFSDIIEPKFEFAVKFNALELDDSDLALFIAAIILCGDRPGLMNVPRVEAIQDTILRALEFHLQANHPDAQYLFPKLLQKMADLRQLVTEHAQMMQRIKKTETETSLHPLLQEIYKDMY

[28] = biological target: Progesterone receptor (Homo sapiens, UniProt P06401); assay: Displacement of [3H]progesterone from progesterone receptor in T47D cells; assay type: cell-based
In short: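 Cytosol from T47D cells incubated overnight at 4 °C with ³H-progesterone at 10 nM final, with or without compound. DMSO defined total binding and 1 µM unlabelled progesterone defined nonspecific binding. Bound and free ligand were separated on a spin plate, and the flow-through was counted by scintillation.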

[29] = biological target: T3, Peroxisome proliferator-activated receptor alpha; assay: as §5; assay type: functional, cell-based, CV-1; in short: as §6
[30] = biological target: Cytochrome P450 2C8 (Homo sapiens, UniProt P10632); assay: Inhibition of CYP2C8; assay type: ADME; in short: as §8
[31] = biological target: Peroxisome proliferator-activated receptor delta (Mus musculus, UniProt P35396); assay: Agonist activity at mouse PPAR delta
[32] = biological target: Peroxisome proliferator-activated receptor alpha (Mus musculus, UniProt P23204); assay: as §7; assay type: functional
[33] = Aqueous solubility at pH 6.8; assay type: physicochemical
[34] = biological target: T4, Peroxisome proliferator-activated receptor delta; assay: Agonist activity at human PPAR delta by FRET assay; assay type: functional
[35] = biological target: Cytochrome P450 2D6 (Homo sapiens, UniProt P10635); assay: Inhibition of CYP2D6; assay type: ADME; in short: as §8
Chain of Cytochrome P450 2D6 (P10635 whole entry): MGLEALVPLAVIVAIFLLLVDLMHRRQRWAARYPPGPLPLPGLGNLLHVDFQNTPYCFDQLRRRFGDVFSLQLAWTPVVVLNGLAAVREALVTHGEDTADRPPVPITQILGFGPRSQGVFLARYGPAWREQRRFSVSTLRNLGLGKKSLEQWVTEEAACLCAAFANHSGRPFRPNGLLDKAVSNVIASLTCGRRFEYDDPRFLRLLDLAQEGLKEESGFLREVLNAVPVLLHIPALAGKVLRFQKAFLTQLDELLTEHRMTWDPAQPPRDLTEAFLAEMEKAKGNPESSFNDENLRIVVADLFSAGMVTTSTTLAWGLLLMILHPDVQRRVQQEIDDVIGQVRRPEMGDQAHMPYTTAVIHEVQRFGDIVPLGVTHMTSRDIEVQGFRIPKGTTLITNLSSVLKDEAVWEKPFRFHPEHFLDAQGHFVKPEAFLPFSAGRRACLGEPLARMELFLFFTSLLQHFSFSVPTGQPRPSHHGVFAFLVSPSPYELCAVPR

Chain of Progesterone receptor (P06401 whole entry): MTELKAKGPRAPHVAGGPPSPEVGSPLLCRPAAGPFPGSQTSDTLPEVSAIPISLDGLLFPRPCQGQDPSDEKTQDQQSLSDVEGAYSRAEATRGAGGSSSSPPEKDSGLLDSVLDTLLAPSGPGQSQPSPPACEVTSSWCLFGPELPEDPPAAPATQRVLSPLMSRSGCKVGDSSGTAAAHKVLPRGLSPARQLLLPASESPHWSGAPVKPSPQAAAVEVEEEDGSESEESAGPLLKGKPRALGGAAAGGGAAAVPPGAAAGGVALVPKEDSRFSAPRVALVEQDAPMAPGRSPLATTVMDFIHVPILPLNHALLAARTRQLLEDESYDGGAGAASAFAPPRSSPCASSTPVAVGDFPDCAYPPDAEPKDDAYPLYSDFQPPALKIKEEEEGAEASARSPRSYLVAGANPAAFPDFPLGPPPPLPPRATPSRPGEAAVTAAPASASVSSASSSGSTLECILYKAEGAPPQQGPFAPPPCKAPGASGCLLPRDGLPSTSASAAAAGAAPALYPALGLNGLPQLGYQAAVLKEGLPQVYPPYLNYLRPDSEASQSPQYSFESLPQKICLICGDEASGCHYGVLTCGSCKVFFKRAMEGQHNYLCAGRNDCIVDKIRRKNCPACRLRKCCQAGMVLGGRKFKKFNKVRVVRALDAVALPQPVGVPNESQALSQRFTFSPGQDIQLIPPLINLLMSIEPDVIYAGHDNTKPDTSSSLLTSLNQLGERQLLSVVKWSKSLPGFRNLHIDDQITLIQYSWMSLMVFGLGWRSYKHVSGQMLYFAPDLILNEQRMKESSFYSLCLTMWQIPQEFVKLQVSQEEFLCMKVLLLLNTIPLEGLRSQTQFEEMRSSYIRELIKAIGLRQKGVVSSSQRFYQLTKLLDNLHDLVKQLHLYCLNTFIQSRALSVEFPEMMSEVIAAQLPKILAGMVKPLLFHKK
Chain of Cytochrome P450 3A4 (P08684 whole entry, canonical isoform): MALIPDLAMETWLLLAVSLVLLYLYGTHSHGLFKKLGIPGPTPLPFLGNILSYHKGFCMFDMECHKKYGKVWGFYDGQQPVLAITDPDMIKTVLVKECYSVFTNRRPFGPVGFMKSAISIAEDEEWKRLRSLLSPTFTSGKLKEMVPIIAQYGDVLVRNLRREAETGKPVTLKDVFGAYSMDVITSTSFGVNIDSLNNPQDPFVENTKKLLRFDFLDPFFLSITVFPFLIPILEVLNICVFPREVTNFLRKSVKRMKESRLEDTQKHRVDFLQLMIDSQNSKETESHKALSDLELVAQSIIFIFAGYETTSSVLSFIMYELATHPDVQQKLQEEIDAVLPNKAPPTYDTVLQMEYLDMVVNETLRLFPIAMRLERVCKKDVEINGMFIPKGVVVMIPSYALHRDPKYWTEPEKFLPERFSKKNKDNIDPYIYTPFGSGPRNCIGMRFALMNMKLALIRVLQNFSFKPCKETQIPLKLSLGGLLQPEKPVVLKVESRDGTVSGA
Chain of Cytochrome P450 2C8 (P10632 whole entry): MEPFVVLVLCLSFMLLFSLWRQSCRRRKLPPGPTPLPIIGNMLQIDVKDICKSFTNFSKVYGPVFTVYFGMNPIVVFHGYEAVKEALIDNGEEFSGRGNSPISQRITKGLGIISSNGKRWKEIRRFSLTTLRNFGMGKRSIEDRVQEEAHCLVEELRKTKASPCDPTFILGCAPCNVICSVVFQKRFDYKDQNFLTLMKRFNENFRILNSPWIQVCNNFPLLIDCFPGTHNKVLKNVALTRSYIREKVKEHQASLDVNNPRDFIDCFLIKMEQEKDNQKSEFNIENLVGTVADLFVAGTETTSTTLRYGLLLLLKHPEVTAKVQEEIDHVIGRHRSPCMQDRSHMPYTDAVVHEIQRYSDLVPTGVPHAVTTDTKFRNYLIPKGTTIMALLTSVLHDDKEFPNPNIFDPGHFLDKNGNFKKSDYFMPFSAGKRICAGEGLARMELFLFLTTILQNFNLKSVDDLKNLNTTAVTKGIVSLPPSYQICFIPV
Chain of Peroxisome proliferator-activated receptor delta (Mus musculus, UniProt P35396) (P35396 whole entry): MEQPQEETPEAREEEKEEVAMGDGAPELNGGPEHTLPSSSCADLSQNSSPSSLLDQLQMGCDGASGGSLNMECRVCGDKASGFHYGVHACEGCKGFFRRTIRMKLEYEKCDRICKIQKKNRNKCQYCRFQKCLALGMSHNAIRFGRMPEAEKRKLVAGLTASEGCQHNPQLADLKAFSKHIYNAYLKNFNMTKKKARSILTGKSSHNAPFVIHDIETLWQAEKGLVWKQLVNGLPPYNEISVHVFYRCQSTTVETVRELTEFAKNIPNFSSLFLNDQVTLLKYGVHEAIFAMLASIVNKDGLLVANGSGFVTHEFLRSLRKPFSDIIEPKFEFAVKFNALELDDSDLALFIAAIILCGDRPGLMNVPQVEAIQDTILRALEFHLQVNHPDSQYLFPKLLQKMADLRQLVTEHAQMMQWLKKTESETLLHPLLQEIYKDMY
Chain of Cytochrome P450 2C9 (P11712 whole entry): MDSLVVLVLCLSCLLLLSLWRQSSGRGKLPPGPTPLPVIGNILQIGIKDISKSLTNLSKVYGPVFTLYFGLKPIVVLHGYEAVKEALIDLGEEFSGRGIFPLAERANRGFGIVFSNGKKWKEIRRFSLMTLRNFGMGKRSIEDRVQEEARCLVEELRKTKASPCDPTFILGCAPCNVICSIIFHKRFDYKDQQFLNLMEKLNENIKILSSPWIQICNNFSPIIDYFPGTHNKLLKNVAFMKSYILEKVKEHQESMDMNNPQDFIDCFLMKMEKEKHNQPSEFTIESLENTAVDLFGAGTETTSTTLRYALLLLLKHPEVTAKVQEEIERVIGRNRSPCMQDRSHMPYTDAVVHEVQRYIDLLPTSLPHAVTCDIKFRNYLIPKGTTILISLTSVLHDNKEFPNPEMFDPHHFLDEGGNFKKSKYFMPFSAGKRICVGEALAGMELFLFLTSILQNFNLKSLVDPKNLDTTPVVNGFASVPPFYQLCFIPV
Chain of Glucocorticoid receptor (P04150 whole entry): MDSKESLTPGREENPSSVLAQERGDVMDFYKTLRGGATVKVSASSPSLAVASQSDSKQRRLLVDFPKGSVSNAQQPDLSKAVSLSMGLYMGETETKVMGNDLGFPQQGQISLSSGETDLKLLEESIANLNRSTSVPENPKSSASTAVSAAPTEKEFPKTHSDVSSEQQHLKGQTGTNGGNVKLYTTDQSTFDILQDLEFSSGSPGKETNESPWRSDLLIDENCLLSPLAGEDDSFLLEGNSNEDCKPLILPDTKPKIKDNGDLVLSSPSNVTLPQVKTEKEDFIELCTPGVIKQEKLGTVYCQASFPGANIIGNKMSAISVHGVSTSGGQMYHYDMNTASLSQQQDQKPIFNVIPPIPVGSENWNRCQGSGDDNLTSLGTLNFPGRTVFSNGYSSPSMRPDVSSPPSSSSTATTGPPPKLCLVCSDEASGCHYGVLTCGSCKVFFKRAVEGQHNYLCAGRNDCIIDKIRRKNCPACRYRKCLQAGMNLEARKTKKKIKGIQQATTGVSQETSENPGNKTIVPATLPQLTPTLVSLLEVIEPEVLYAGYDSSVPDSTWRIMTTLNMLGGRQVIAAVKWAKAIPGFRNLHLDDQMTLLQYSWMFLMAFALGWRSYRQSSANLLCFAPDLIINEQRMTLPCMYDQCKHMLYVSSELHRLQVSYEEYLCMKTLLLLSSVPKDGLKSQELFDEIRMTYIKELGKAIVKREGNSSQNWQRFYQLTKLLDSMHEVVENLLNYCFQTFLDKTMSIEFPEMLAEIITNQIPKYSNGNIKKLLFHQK
Chain of Androgen receptor (P10275 whole entry): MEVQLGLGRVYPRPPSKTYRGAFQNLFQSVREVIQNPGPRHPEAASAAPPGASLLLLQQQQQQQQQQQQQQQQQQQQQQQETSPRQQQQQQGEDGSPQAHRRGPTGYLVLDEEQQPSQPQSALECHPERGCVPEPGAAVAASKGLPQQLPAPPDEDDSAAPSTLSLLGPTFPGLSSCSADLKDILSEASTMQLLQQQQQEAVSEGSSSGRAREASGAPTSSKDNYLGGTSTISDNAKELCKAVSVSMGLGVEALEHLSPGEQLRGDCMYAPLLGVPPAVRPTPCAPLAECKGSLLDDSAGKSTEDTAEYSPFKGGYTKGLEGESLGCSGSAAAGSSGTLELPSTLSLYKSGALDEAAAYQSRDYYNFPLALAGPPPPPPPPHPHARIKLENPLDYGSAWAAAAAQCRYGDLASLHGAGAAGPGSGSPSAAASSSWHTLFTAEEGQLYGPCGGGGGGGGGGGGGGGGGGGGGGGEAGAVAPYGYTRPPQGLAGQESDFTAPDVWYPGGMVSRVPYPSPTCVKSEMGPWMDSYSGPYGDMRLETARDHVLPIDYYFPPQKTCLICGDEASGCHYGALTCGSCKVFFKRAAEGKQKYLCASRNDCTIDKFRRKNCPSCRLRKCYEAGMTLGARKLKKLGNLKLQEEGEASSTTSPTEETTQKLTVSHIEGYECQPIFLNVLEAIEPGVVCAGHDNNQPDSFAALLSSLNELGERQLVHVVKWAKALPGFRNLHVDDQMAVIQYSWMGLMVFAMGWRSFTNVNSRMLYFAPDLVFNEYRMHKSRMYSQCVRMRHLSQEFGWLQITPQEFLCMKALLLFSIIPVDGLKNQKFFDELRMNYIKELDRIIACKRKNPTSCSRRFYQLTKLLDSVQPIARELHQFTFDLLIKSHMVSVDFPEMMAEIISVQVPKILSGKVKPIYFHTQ

CC(C)OC(=O)C(C)(C)Oc1ccc(C(=O)c2ccc(Cl)cc2)cc1
Activity [1]: Active | Activity [2]: Active | Activity [3]: Active

CN(CCOc1ccc(CC2SC(=O)NC2=O)cc1)c1ccccn1 (centres undefined)
Activity [4]: Dose-dependent effect | Activity [5]: Dose-dependent effect | Activity [6]: Dose-dependent effect | Activity [7]: Active

Cc1cc(SCc2sc(-c3ccc(C(F)(F)F)cc3)nc2C)ccc1OCC(=O)O
Activity [8]: Active | Activity [9]: Dose-dependent effect | Activity [10]: Dose-dependent effect

CCCc1cc(C2=NC3OCCCC3S2)ccc1OCCCOc1ccc2c(c1)CC[C@H]2CC(=O)O (some centres undefined)
Activity [11]: Active | Activity [12]: Active | Activity [8]: Active | Activity [13]: Active | Activity [9]: Dose-dependent effect | Activity [10]: Dose-dependent effect | Activity [4]: Dose-dependent effect | Activity [14]: 100% | Activity [15]: 88% | Activity [5]: Dose-dependent effect | Activity [6]: Dose-dependent effect | EC50 [16]: > 10 µM | Activity [17]: 25% | Activity [18]: Active | Activity [19]: Active

O=C(O)C[C@@H]1CCc2cc(OCCCOc3ccc(-c4nc5c(s4)CCCC5)cc3)ccc21
EC50 [20]: > 10 µM | IC50 [21]: > 10 µM | EC50 [22]: > 10 µM | IC50 [23]: > 10 µM | Cmax [24]: 20 µM | IC50 [25]: > 10 µM | EC50 [26]: 0.391 µM | EC50 [27]: 0.04 µM | EC50 [28]: > 10 µM | EC50 [29]: 0.152 µM | Activity [15]: 100% | IC50 [30]: > 10 µM | EC50 [31]: 0.084 µM | EC50 [16]: > 10 µM | EC50 [32]: > 10 µM | Activity [17]: 28% | solubility [33]: 31 µM (≈ 14.4 µg/mL) | EC50 [34]: 0.0022 µM | IC50 [35]: > 10 µM
